Experimental data as given in ChEMBL document CHEMBL1135620, “Cyclosporins: structure-activity relationships for the inhibition of the human FPR1 formylpeptide receptor” (J Med Chem, 2002).

target: T1, fMet-Leu-Phe receptor (Homo sapiens, UniProt P21462); test: Inhibitory activity against human formylpeptide receptor (FPR) of human leukemia HL-60 cells; format: cell-based; conditions: not given
T1 sequence (P21462 whole entry): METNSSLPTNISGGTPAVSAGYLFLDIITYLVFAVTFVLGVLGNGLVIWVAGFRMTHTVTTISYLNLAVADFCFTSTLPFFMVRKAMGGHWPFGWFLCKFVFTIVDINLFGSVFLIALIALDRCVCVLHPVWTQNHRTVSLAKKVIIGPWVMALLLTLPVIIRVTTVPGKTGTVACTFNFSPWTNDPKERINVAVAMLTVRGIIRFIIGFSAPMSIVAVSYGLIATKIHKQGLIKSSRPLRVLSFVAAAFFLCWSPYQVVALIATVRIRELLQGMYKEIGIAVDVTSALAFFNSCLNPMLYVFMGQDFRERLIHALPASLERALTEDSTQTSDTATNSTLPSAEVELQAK
Procedure, shortened: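 HL-60 cells differentiated 48 h with 0.2 mM dibutyryl cAMP, washed, then treated with 5 μM cytochalasin B (5–10 min, 37 °C). Stimulated 10 min with 30 nM f-MLF. N-acetyl-β-D-glucosaminidase release read at 410 nm on p-nitrophenyl substrate after spontaneous-release subtraction. Duplicate wells; IC20/IC50 as mean ± SD of independent experiments.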

| SMILES | IC50 [µM] |
| --- | --- |
| C/C=C/C[C@@H](C)[C@@H](O)[C@H]1C(=O)N[C@@H]([C@@H](C)O)C(=O)N(C)CC(=O)N[C@@H](CC(C)C)C(=O)N[C@@H](CC(C)C)C(=O)N(C)[C@@H](CC(C)C)C(=O)N[C@@H](C)C(=O)N[C@](O)(C(C)C)C(=O)N(C)[C@@H](CC(C)C)C(=O)N[C@@H](CC(C)C)C(=O)N(C)[C@@H](C(C)C)C(=O)N1C | 0.56 |
| C/C=C/C[C@@H](C)[C@@H](O)[C@H]1C(=O)N[C@@H]([C@@H](C)O)C(=O)N(C)CC(=O)N(C)[C@@H](CC(C)C)C(=O)N[C@@H](C(C)C)C(=O)N(C)[C@@H](CC(C)C)C(=O)N[C@@H](C)C(=O)N[C@H](C)C(=O)N(C)[C@@H](CC(C)C)C(=O)N(C)[C@@H](CC(C)C)C(=O)N[C@@H](C(C)C)C(=O)N1C | > 10 |
| CC(C)C[C@H]1C(=O)N[C@@H](C(C)C)C(=O)N(C)[C@@H](CC(C)C)C(=O)N[C@@H](C)C(=O)N[C@H](C)C(=O)N(C)[C@@H](CC(C)C)C(=O)N(C)[C@@H](CC(C)C)C(=O)N(C)[C@@H](C(C)C)C(=O)N(C)[C@@H](CC(C)C)C(=O)N[C@@H](C(C)C)C(=O)N(C)CC(=O)N1C | > 10 |
| CC/C=C/C[C@@H](C)[C@@H](O)[C@H]1C(=O)N[C@@H](CC)C(=O)N(C)CC(=O)N(C)[C@@H](CC(C)(C)O)C(=O)N[C@@H](C(C)C)C(=O)N(C)[C@@H](CC(C)C)C(=O)N[C@@H](C)C(=O)N[C@H](C)C(=O)N(C)[C@@H](CC(C)C)C(=O)N(C)[C@@H](CC(C)C)C(=O)N(C)[C@@H](C(C)C)C(=O)N1C | > 10 |

The next lines start with the values.

| IC50 [µM] | SMILES |
| --- | --- |
| 3.4 | C/C=C/C[C@@H](C)[C@@H](O)[C@H]1C(=O)N[C@@H](CCC)C(=O)N(C)CC(=O)N(C)[C@@H](CC(C)C)C(=O)N[C@@H](CCC)C(=O)N(C)[C@@H](CC(C)C)C(=O)N[C@@H](C)C(=O)N[C@H](C)C(=O)N(C)[C@@H](CC(C)C)C(=O)N(C)[C@@H](CC(C)C)C(=O)N(C)[C@@H](C(C)C)C(=O)N1C |
| 2.2 | C/C=C/C[C@@H](C)[C@@H](O)[C@H]1C(=O)N[C@@H](C)C(=O)N(C)CC(=O)N(C)[C@@H](CC(C)C)C(=O)N[C@@H](C(C)C)C(=O)N(C)[C@@H](CC(C)C)C(=O)N[C@@H](C)C(=O)N[C@H](C)C(=O)N(C)[C@@H](CC(C)C)C(=O)N[C@@H](CC(C)C)C(=O)N(C)[C@@H](C(C)C)C(=O)N1C |
| > 5 | CC/C=C/C[C@@H](C)[C@@H](O)[C@H]1C(=O)N[C@@H](CC)C(=O)N(C)CC(=O)N(C)[C@@H](C(C)C)C(=O)N[C@@H](C(C)C)C(=O)N(C)[C@@H](CC(C)C)C(=O)N[C@@H](C)C(=O)N[C@H](C)C(=O)N(C)[C@@H](CC(C)C)C(=O)N(C)[C@@H](CC(C)C)C(=O)N(C)[C@@H](C(C)C)C(=O)N1C |
| > 3 | C/C=C/C[C@@H](C)[C@@H](O)[C@H]1C(=O)N[C@@H](CCC)C(=O)N(C)CC(=O)N(C)[C@@H](CC(C)C)C(=O)N[C@@H](C(C)C)C(=O)N(C)[C@@H](CC(C)C)C(=O)N[C@@H](C)C(=O)N[C@H](C)C(=O)N(C)[C@@H](CC(C)C)C(=O)N[C@@H](CC(C)C)C(=O)N(C)[C@@H](C(C)C)C(=O)N1C |
| 7 | CC/C=C/C[C@@H](C)[C@@H](O)[C@H]1C(=O)N[C@@H](CC)C(=O)N(C)CC(=O)N(C)[C@@H]([C@@H](C)CC)C(=O)N[C@@H](C(C)C)C(=O)N(C)[C@@H](CC(C)C)C(=O)N[C@@H](C)C(=O)N[C@H](C)C(=O)N(C)[C@@H](CC(C)C)C(=O)N(C)[C@@H](CC(C)C)C(=O)N(C)[C@@H](C(C)C)C(=O)N1C |
| 0.59 | C/C=C/C[C@@H](C)[C@@H](O)[C@H]1C(=O)N[C@@H]([C@@H](C)O)C(=O)N(C)CC(=O)N(C)[C@@H](CC(C)C)C(=O)N[C@@H](CC(C)C)C(=O)N(C)[C@@H](CC(C)C)C(=O)N[C@@H](C)C(=O)N[C@H](C)C(=O)N(C)[C@@H](CC(C)C)C(=O)N[C@@H](CC(C)C)C(=O)N(C)[C@@H](C(C)C)C(=O)N1C |

same assay, conditions: hl-60

| IC50 [µM] | SMILES |
| --- | --- |
| > 5 | C/C=C/C[C@@H](C)[C@@H](O)[C@H]1C(=O)N[C@@H](CC)C(=O)N(C)CC(=O)N[C@@H]([C@@H](C)CC)C(=O)N[C@@H](C(C)C)C(=O)N(C)[C@@H](CC(C)C)C(=O)N[C@@H](C)C(=O)N[C@H](C)C(=O)N(C)[C@@H](CC(C)C)C(=O)N(C)[C@@H](CC(C)C)C(=O)N(C)[C@@H](C(C)C)C(=O)N1C |
